According to ChEMBL document CHEMBL3526134, “Molecular mechanism of altered ezetimibe disposition in nonalcoholic steatohepatitis” (Drug Metab Dispos, 2012):
The source made the active and inactive calls. The calls are words filed in the database; no cut-off is given here.

Key:
[1] = Drug level in methionine and choline deficient fed Sprague-Dawley rat urine at 10 mg/kg, iv after 120 mins by LC-MS/MS method; format: ADME, organism-based; design: dose 10 mg/kg, route intravenous; conditions: in vivo, 2 h
Method in brief: (§1)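 After 8 weeks MCD diet, male SD rats under urethane received EZE 10 mg/kg i.v. through femoral vein cannula (ethanol/propylene glycol/PEG 400/water vehicle; n=3-5). Terminal urine taken by bladder puncture at 120 min; EZE and β-glucuronidase-hydrolysed total EZE measured by LC-MS/MS; glucuronide by difference.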

[2] = Drug metabolism in methionine and choline deficient fed Sprague-Dawley rat urine assessed as ezetimibe glucuronide formation at 10 mg/kg, iv after 120 mins by LC-MS/MS method; format: ADME, organism-based; design: dose 10 mg/kg, route intravenous; conditions: in vivo, 2 h; method in brief: as §1
Rattus norvegicus [3] = assay: Effect on total bile acid levels in Sprague-Dawley rat nonalcoholic steatohepatitis model at 10 mg/kg, po after 120 mins by spectrophotometry; format: functional, organism-based; design: dose 10 mg/kg
Rattus norvegicus [4] = assay: Effect on total bile acid levels in Sprague-Dawley rat nonalcoholic steatohepatitis model at 10 mg/kg, iv after 120 mins by spectrophotometry; format: functional, organism-based; design: dose 10 mg/kg
Plasma [5] = assay: Drug level in methionine and choline deficient fed Sprague-Dawley rat plasma at 10 mg/kg, po after 40 mins by LC-MS/MS method; format: ADME, organism-based; design: dose 10 mg/kg, route oral; conditions: in vivo
Method in brief: (§2)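 Cannulated, urethane-anesthetized male SD rats after 8 weeks MCD diet given EZE 10 mg/kg orally in 0.25% carboxymethylcellulose (n=3-5). Plasma collected from 2 to 120 min post-dose; total EZE (after β-glucuronidase, 50°C 60 min) and parent EZE quantified by LC-MS/MS; glucuronide = total minus parent. Mean ± SEM.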

Plasma [6] = assay: Drug metabolism in methionine and choline deficient fed Sprague-Dawley rat plasma assessed as ezetimibe glucuronide formation at 10 mg/kg, po after 40 mins by LC-MS/MS method; format: ADME, organism-based; design: dose 10 mg/kg, route oral; conditions: in vivo; method in brief: as §2
Plasma [7] = assay: Drug level in methionine and choline deficient fed Sprague-Dawley rat plasma at 10 mg/kg, po after 120 mins by LC-MS/MS method; format: ADME, organism-based; design: dose 10 mg/kg, route oral; conditions: in vivo, 2 h; method in brief: as §2
Plasma [8] = assay: Drug metabolism in methionine and choline deficient fed Sprague-Dawley rat plasma assessed as ezetimibe glucuronide formation at 10 mg/kg, po after 120 mins by LC-MS/MS method; format: ADME, organism-based; design: dose 10 mg/kg, route oral; conditions: in vivo, 2 h; method in brief: as §2
Plasma [9] = assay: Drug level in methionine and choline deficient fed Sprague-Dawley rat plasma at 10 mg/kg, iv after 40 mins by LC-MS/MS method; format: ADME, organism-based; design: dose 10 mg/kg, route intravenous; conditions: in vivo
Method in brief: (§3)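 MCD-diet (8 weeks) male SD rats under urethane, femoral artery/vein and bile duct cannulated; EZE 10 mg/kg i.v. bolus via femoral vein in ethanol/propylene glycol/PEG 400/water vehicle (n=3-5). Arterial plasma sampled from 2 to 120 min; 25 µL plasma analysed by LC-MS/MS with and without β-glucuronidase pre-hydrolysis; glucuronide calculated by difference. Mean ± SEM.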

Plasma [10] = assay: Drug metabolism in methionine and choline deficient fed Sprague-Dawley rat plasma assessed as ezetimibe glucuronide formation at 10 mg/kg, iv after 40 mins by LC-MS/MS method; format: ADME, organism-based; design: dose 10 mg/kg, route intravenous; conditions: in vivo; method in brief: as §3
Plasma [11] = assay: Drug level in methionine and choline deficient fed Sprague-Dawley rat plasma at 10 mg/kg, iv after 120 mins by LC-MS/MS method; format: ADME, organism-based; design: dose 10 mg/kg, route intravenous; conditions: in vivo, 2 h; method in brief: as §3
Plasma [12] = assay: Drug metabolism in methionine and choline deficient fed Sprague-Dawley rat plasma assessed as ezetimibe glucuronide formation at 10 mg/kg, iv after 120 mins by LC-MS/MS method; format: ADME, organism-based; design: dose 10 mg/kg, route intravenous; conditions: in vivo, 2 h; method in brief: as §3
[13] = Drug level in methionine and choline deficient fed Sprague-Dawley rat bile at 10 mg/kg, po after 120 mins by LC-MS/MS method; format: ADME, organism-based; design: dose 10 mg/kg, route oral; conditions: in vivo, 2 h
Method in brief: (§4)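 Male SD rats (200-250 g) fed MCD diet 8 weeks, urethane-anesthetized with femoral and bile duct cannulae. EZE 10 mg/kg by oral gavage in 0.25% carboxymethylcellulose (n=3-5). Bile taken at 15-min intervals to 120 min; samples ±β-glucuronidase hydrolysis (50°C, 60 min), hydroxychalcone internal standard, LC-MS/MS on C18 gradient; glucuronide derived as total minus unconjugated EZE.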

[14] = Drug metabolism in methionine and choline deficient fed Sprague-Dawley rat bile assessed as ezetimibe glucuronide formation at 10 mg/kg, po after 120 mins by LC-MS/MS method; format: ADME, organism-based; design: dose 10 mg/kg, route oral; conditions: in vivo, 2 h; method in brief: as §4
[15] = Drug level in methionine and choline deficient fed Sprague-Dawley rat bile at 10 mg/kg, iv after 30 to 90 mins by LC-MS/MS method; format: ADME, organism-based; design: dose 10 mg/kg, route intravenous; conditions: in vivo
Method in brief: (§5)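 Male SD rats (200-250 g) on MCD diet 8 weeks, urethane-anesthetized (1.2 g/kg i.p.), femoral vein/artery and bile duct cannulated, core temperature maintained. EZE 10 mg/kg i.v. via femoral vein in 10% ethanol/40% propylene glycol/30% PEG 400/20% water (n=3-5). Bile collected at 15-min intervals over 120 min; total EZE after β-glucuronidase (50°C, 60 min) and EZE by LC-MS/MS; glucuronide = total minus parent.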

[16] = Drug metabolism in methionine and choline deficient fed Sprague-Dawley rat bile assessed as ezetimibe glucuronide formation at 10 mg/kg, iv after 30 to 90 mins by LC-MS/MS method; format: ADME, organism-based; design: dose 10 mg/kg, route intravenous; conditions: in vivo; method in brief: as §5
[17] = Drug level in methionine and choline deficient fed Sprague-Dawley rat urine at 10 mg/kg, po after 120 mins by LC-MS/MS method; format: ADME, organism-based; design: dose 10 mg/kg, route oral; conditions: in vivo, 2 h
Method in brief: (§6)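 MCD-fed (8 weeks) male SD rats, urethane-anesthetized and cannulated, dosed EZE 10 mg/kg by gavage in 0.25% carboxymethylcellulose (n=3-5). Urine collected by bladder puncture 120 min post-dose; parent and total EZE (after β-glucuronidase, 50°C, 60 min) by LC-MS/MS, glucuronide calculated as their difference.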

[18] = Drug metabolism in methionine and choline deficient fed Sprague-Dawley rat urine assessed as ezetimibe glucuronide formation at 10 mg/kg, po after 120 mins by LC-MS/MS method; format: ADME, organism-based; design: dose 10 mg/kg, route oral; conditions: in vivo, 2 h; method in brief: as §6
[19] = Drug level in methionine and choline deficient fed Sprague-Dawley rat urine treated with ezetimibe at 10 mg/kg, iv after 120 mins by LC-MS/MS method; format: ADME, organism-based; design: dose 10 mg/kg, route intravenous; conditions: in vivo, 2 h; method in brief: as §1
[20] = Drug level in methionine and choline deficient fed Sprague-Dawley rat bile treated with ezetimibe at 10 mg/kg, iv after 30 to 90 mins by LC-MS/MS method; format: ADME, organism-based; design: dose 10 mg/kg, route intravenous; conditions: in vivo; method in brief: as §5

Compound | Drug uptake [1] | Drug metabolism [2] | Activity (Rattus norvegicus [3]) | Activity (Rattus norvegicus [4]) | Drug uptake (Plasma [5]) | Drug metabolism (Plasma [6]) | Drug uptake (Plasma [7]) | Drug metabolism (Plasma [8]) | Drug uptake (Plasma [9]) | Drug metabolism (Plasma [10]) | Drug uptake (Plasma [11]) | Drug metabolism (Plasma [12]) | Drug uptake [13] | Drug metabolism [14] | Drug uptake [15] | Drug metabolism [16] | Drug uptake [17] | Drug metabolism [18] | Drug metabolism [19] | Drug metabolism [20]
O=C1[C@H](CC[C@H](O)c2ccc(F)cc2)[C@@H](c2ccc(O)cc2)N1c1ccc(F)cc1 [EZETIMIBE] | Active | metabolite_detected | inactive | inactive | Active | metabolite_detected | Active | metabolite_detected | Active | metabolite_detected | Active | metabolite_detected | Active | metabolite_detected | Not Active | metabolite_not_detected | Active | metabolite_detected |  | 
O=C(O)[C@H]1O[C@@H](Oc2ccc([C@@H]3[C@@H](CC[C@H](O)c4ccc(F)cc4)C(=O)N3c3ccc(F)cc3)cc2)[C@H](O)[C@@H](O)[C@@H]1O |  |  |  |  |  |  |  |  |  |  |  |  |  |  |  |  |  |  | metabolite_detected | metabolite_not_detected
